Target: T1, Mas-related G-protein coupled receptor member X1 (Mus musculus, UniProt Q8CIP3)
T1 sequence (Q8CIP3 whole entry): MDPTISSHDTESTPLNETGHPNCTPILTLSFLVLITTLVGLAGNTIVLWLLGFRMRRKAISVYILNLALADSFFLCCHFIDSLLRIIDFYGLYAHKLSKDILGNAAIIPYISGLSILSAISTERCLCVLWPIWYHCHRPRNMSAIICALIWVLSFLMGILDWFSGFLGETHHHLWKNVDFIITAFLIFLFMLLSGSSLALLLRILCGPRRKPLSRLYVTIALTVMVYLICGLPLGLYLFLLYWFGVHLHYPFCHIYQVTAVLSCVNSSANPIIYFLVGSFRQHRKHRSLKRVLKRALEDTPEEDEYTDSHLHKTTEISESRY
Assay: Agonist activity at mouse MrgC11 transfected in HEK293 cells by FLIPR assay
How it was run: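 Rodent Mrg receptors were transiently transfected into HEK293 or KNRK cells, which were plated at 25,000 cells/well and imaged 2 days later. Cells were loaded with 2 μM Fluo 4AM and 1% Trypan Red in HBSS for 50 min at 37°C, then held 10 min at room temperature.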

N=C(N)Nc1cccc(C(N)C(=O)N[C@@H](Cc2ccccc2)C(N)=O)c1 (stereo partly specified)
EC50: 31.6 µM

Reference: BindingDB's records for doi:10.1016/j.bmc.2014.09.025 (Johns Hopkins University, 2014)
